For one series, the target named is D(1B) dopamine receptor (Homo sapiens, UniProt P21918). Description: Displacement of radiolabeled SKF-38393 from dopamine D5 receptor.
Series [1] addresses Alpha-2A adrenergic receptor (Homo sapiens, UniProt P08913). Description: Displacement of [3H][…] from adrenergic alpha2A receptor. Background: In a radioligand displacement assay an active substance lowers the binding of a labelled ligand.
In another series the target is Histamine H1 receptor (Homo sapiens, UniProt P35367). Description: Binding affinity to histamine H1 receptor.
Series [2] addresses Sigma non-opioid intracellular receptor 1 (Homo sapiens, UniProt Q99720). As to the kind of experiment: Binding affinity to sigma1 receptor.
In series [3] the target is Muscarinic acetylcholine receptor M3 (Homo sapiens, UniProt P20309). Description: Displacement of [3H]QNB from muscarinic M3 receptor.
Series [4] addresses Metabotropic glutamate receptor 1 (Homo sapiens, UniProt Q13255). Description: Binding affinity at mGluR1.
Series [5] addresses 5-hydroxytryptamine receptor 5A (Homo sapiens, UniProt P47898). Description: Displacement of [3H]LSD from 5HT5A receptor.
The target of the next series is Mu-type opioid receptor (Homo sapiens, UniProt P35372). Description: Displacement of [3H]diprenorphine from mu opioid receptor.
The next series has as its target D(4) dopamine receptor (Homo sapiens, UniProt P21917). Description: Displacement of [3H]N-methylspiperone from dopamine D4 receptor.
Series [6] has as its target Alpha-1A adrenergic receptor (Homo sapiens, UniProt P35348). As to the kind of experiment: Displacement of [3H]prazosin from adrenergic alpha-1A receptor.
Series [7] addresses Muscarinic acetylcholine receptor M4 (Homo sapiens, UniProt P08173). Description: Displacement of [3H]QNB from muscarinic M4 receptor.
The target in series [8] is Metabotropic glutamate receptor 2 (Homo sapiens, UniProt Q14416). As to the kind of experiment: Binding affinity at mGluR2.
For a further series, the target named is Histamine H2 receptor (Homo sapiens, UniProt P25021). Description: Binding affinity to from histamine H2 receptor.
For series [9], the target named is Metabotropic glutamate receptor 6 (Homo sapiens, UniProt O15303). Description: Binding affinity at mGluR6.
The target of series [10] is 5-hydroxytryptamine receptor 6 (Homo sapiens, UniProt P50406). Description: Displacement of [3H]LSD from 5HT6 receptor.
The target of another series is D(1A) dopamine receptor (Homo sapiens, UniProt P21728). As to the kind of experiment: Displacement of [3H]SCH-23390 from dopamine D1 receptor.
A short description of series [11]: Lipophilicity, log D of the compound. As to conditions: octanol/water. The class given is physicochemical. Put shortly:
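Partition of the [18F]-labeled radioligand between n-octanol and sodium phosphate buffer (0.15 M, pH 7.4) was measured, following a general method described earlier.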

Series [12] has as its target Beta-1 adrenergic receptor (Homo sapiens, UniProt P08588). As to the kind of experiment: Displacement of [125I]pindolol from adrenergic beta-1 receptor.
The target in series [13] is Metabotropic glutamate receptor 5 (Rattus norvegicus, UniProt P31424). Description: Displacement of […] from mGluR5 in rat brain membrane. The class given is cell membranes. Put shortly:
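Competition binding against [³H]MPEPy in rat whole-brain membranes (minus cerebellum and brainstem), homogenized in 50 mM Tris-HCl/saline pH 7.5, pelleted at 39 800 g. Membranes 5 mg/800 µL final. Competitor from 10 mM ethanol stock, final 0.01 nM to 1 mM. Incubated 1 h at 22 °C, filtered on PEI-soaked GF/B, washed with cold saline, scintillation counted. Three determinations.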

The target of series [14] is Muscarinic acetylcholine receptor M2 (Homo sapiens, UniProt P08172). Description: Displacement of [3H]QNB from muscarinic M2 receptor.
Series [15] concerns the target 5-hydroxytryptamine receptor 1D (Homo sapiens, UniProt P28221). Description: Displacement of [3H]GR-125743 from 5HT1D receptor.
Series [16] has as its target 5-hydroxytryptamine receptor 2C (Homo sapiens, UniProt P28335). Description: Displacement of [3H]mesulergine from 5HT2C receptor.
Series [17] deals with Serotonin 3 (5-HT3) receptor. As to the kind of experiment: Displacement of [3H]zacopride from 5HT3 receptor. In kind it is protein-complex assay, Homo sapiens.
For series [18], the target named is Alpha-2B adrenergic receptor (Homo sapiens, UniProt P18089). As to the kind of experiment: Displacement of [3H][…] from adrenergic alpha-2B receptor.
The target of series [19] is Sodium-dependent serotonin transporter (Homo sapiens, UniProt P31645). As to the kind of experiment: Displacement of [3H]citalopram from SERT.
For series [20], the target named is 5-hydroxytryptamine receptor 1A (Homo sapiens, UniProt P08908). As to the kind of experiment: Displacement of [3H]8-OH-DPAT from 5HT1A receptor.
The target in the next series is D(2) dopamine receptor (Homo sapiens, UniProt P14416). As to the kind of experiment: Displacement of [3H]N-methylspiperone from dopamine D2 receptor.
The target in series [21] is Metabotropic glutamate receptor 4 (Homo sapiens, UniProt Q14833). As to the kind of experiment: Binding affinity at mGluR4.
A further series has as its target Histamine H3 receptor (Homo sapiens, UniProt Q9Y5N1). As to the kind of experiment: Binding affinity to histamine H3 receptor.
The target of series [22] is Delta-type opioid receptor (Homo sapiens, UniProt P41143). Description: Displacement of [3H]DADLE from delta opioid receptor.
For series [23], the target named is Muscarinic acetylcholine receptor M1 (Homo sapiens, UniProt P11229). Description: Displacement of [3H]QNB from muscarinic M1 receptor.
Series [24] addresses 5-hydroxytryptamine receptor 1B (Homo sapiens, UniProt P28222). Description: Displacement of [3H]GR-125743 from 5HT1B receptor.
Series [25] has as its target Metabotropic glutamate receptor 8 (Homo sapiens, UniProt O00222). As to the kind of experiment: Binding affinity at mGluR8.
Series [26] deals with 5-hydroxytryptamine receptor 2A (Homo sapiens, UniProt P28223). Description: Displacement of [3H]ketanserin from 5HT2A receptor.
The target of another series is Histamine H4 receptor (Homo sapiens, UniProt Q9H3N8). Description: Binding affinity to histamine H4 receptor.
In a further series the target is D(3) dopamine receptor (Homo sapiens, UniProt P35462). As to the kind of experiment: Displacement of [3H]N-methylspiperone from dopamine D3 receptor.
The target of series [27] is Alpha-1B adrenergic receptor (Homo sapiens, UniProt P35368). As to the kind of experiment: Displacement of [3H]prazosin from adrenergic alpha-1B receptor.
Series [28] has as its target 5-hydroxytryptamine receptor 2B (Homo sapiens, UniProt P41595). Description: Displacement of [3H]LSD from 5HT2B receptor.
Series [29] concerns the target Sodium-dependent noradrenaline transporter (Homo sapiens, UniProt P23975). Description: Displacement of [3H]nisoxitine from NET.
Series [30] has as its target Muscarinic acetylcholine receptor M5 (Homo sapiens, UniProt P08912). As to the kind of experiment: Displacement of [3H]QNB from muscarinic M5 receptor.
Series [31] in a line: Displacement of [3H]MK-801 from NMDA receptor. Details: species or system Homo sapiens.
Series [32] addresses Beta-2 adrenergic receptor (Homo sapiens, UniProt P07550). Description: Displacement of [125I]pindolol from adrenergic beta-2 receptor.
The target in series [33] is Alpha-2C adrenergic receptor (Homo sapiens, UniProt P18825). Description: Displacement of [3H][…] from adrenergic alpha-2C receptor.
Series [34] has as its target 5-hydroxytryptamine receptor 7 (Homo sapiens, UniProt P34969). Description: Displacement of [3H]LSD from 5HT7 receptor.
Series [35] has as its target Kappa-type opioid receptor (Homo sapiens, UniProt P41145). Description: Displacement of [3H]bremazocine from kappa opioid receptor.
Series [36] deals with 5-hydroxytryptamine receptor 1E (Homo sapiens, UniProt P28566). As to the kind of experiment: Displacement of [3H]5-HT from 5HT1E receptor.
The target of series [37] is Sodium-dependent dopamine transporter (Homo sapiens, UniProt Q01959). As to the kind of experiment: Displacement of [3H]WIN-35428 from DAT.

pIC50, pKi: −log10 of the molar value. A value given as a limit tells only on which side of the number the result lay.

Metabotropic glutamate receptor 5, sequence (P31424 whole entry): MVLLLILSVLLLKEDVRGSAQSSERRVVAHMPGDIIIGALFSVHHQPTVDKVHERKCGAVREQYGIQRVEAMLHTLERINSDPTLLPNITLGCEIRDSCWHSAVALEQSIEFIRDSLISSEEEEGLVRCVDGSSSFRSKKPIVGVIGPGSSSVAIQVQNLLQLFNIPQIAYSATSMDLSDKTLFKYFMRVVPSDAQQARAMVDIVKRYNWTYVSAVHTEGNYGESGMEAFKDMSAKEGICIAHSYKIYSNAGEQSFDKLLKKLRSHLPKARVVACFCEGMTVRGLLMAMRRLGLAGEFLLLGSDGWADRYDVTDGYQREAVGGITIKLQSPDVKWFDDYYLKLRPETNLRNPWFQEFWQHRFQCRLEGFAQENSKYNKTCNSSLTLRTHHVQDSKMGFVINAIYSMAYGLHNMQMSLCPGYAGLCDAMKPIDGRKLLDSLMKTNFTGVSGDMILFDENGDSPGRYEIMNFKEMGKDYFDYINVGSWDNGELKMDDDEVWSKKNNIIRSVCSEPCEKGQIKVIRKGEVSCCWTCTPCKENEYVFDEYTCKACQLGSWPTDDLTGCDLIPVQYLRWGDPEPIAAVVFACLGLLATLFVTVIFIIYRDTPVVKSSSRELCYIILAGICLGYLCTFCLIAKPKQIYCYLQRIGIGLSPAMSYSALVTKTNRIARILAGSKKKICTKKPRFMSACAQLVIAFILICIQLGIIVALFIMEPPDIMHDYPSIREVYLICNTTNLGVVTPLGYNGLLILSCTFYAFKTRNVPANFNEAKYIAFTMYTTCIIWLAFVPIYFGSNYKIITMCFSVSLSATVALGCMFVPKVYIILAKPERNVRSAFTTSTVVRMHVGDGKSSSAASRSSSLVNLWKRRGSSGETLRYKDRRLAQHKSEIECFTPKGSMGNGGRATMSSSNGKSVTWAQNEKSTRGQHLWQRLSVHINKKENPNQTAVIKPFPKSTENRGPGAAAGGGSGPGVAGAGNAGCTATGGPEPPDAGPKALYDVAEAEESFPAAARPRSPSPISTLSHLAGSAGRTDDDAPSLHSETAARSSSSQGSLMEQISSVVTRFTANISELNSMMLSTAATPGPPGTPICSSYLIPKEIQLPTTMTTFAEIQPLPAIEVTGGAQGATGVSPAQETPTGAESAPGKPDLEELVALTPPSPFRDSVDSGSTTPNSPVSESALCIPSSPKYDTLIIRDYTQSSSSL
Histamine H1 receptor, sequence (P35367 whole entry): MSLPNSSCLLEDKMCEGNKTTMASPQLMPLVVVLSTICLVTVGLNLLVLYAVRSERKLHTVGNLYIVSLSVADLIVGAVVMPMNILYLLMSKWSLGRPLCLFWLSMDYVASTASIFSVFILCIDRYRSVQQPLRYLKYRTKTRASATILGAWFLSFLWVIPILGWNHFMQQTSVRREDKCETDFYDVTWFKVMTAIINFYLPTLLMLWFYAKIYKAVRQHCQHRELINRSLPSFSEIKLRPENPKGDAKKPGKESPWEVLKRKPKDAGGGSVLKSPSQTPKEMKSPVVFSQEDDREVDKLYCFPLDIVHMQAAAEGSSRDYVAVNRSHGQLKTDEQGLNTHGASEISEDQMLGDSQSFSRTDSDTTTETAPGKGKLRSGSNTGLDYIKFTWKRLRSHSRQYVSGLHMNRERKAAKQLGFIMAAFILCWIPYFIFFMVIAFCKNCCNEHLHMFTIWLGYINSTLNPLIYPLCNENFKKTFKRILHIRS
Sigma non-opioid intracellular receptor 1, sequence (Q99720 whole entry): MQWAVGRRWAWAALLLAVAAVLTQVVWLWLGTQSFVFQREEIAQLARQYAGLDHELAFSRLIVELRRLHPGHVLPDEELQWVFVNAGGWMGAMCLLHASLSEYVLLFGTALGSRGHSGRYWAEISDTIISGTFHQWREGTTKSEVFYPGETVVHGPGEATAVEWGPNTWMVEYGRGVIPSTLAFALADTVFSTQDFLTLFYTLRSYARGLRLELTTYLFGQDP
5-hydroxytryptamine receptor 7, sequence (P34969 whole entry): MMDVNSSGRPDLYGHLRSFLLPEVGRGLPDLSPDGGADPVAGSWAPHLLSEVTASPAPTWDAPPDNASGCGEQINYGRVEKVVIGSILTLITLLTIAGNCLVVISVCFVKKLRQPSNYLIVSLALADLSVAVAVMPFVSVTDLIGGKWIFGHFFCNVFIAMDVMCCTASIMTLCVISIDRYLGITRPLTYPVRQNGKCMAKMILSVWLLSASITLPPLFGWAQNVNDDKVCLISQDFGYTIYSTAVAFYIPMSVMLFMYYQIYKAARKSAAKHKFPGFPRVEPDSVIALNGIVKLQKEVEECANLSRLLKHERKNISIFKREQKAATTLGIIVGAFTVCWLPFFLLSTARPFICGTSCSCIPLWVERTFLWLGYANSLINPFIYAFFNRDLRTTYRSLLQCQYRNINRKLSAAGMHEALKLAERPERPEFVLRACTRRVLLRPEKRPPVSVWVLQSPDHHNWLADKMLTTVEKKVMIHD
5-hydroxytryptamine receptor 2A, sequence (P28223 whole entry): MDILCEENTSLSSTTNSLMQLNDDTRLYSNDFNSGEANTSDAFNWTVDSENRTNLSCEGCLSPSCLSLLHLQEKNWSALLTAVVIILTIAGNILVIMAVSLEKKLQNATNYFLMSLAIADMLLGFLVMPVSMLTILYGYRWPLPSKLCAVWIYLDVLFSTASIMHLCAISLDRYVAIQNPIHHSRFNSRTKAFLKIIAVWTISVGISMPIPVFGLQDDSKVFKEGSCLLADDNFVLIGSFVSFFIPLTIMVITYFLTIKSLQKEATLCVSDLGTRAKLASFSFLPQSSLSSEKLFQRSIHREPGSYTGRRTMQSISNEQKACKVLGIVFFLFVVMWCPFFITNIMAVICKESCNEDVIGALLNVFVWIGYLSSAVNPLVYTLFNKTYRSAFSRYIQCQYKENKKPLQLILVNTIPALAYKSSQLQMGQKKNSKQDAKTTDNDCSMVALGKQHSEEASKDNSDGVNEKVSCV
Mu-type opioid receptor, sequence (P35372 whole entry): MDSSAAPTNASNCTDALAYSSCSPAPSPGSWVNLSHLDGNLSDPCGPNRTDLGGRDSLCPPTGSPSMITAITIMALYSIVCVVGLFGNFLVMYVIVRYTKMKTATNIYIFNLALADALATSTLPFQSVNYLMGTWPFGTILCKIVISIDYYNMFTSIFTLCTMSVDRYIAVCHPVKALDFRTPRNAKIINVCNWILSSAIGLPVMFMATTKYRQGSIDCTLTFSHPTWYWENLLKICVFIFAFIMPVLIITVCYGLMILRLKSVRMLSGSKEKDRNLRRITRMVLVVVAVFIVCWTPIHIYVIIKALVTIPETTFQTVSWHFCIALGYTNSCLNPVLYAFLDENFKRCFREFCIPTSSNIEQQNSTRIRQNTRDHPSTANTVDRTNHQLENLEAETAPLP
Metabotropic glutamate receptor 6, sequence (O15303 whole entry): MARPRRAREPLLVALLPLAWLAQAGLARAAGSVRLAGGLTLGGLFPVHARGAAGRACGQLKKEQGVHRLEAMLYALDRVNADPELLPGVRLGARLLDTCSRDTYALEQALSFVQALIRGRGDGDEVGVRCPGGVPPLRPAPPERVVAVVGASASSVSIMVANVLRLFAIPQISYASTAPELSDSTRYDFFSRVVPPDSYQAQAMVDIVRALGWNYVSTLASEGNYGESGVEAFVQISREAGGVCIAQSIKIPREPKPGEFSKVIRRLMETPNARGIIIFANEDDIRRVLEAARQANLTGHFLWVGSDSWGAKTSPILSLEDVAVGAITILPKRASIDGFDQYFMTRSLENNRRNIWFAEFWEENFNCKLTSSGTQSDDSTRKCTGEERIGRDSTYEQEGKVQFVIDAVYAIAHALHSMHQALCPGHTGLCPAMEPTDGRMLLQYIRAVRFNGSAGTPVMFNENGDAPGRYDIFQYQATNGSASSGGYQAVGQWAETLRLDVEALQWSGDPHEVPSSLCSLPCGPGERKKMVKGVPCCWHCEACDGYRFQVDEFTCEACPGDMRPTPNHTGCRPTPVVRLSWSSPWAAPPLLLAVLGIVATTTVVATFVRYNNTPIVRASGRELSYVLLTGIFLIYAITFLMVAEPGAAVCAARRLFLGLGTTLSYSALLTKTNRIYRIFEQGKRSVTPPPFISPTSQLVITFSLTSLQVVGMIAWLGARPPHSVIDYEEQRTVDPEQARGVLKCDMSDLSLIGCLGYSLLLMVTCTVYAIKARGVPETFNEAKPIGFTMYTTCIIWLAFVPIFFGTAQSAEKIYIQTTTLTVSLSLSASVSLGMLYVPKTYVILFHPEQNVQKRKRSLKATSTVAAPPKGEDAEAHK
5-hydroxytryptamine receptor 2C, sequence (P28335 whole entry): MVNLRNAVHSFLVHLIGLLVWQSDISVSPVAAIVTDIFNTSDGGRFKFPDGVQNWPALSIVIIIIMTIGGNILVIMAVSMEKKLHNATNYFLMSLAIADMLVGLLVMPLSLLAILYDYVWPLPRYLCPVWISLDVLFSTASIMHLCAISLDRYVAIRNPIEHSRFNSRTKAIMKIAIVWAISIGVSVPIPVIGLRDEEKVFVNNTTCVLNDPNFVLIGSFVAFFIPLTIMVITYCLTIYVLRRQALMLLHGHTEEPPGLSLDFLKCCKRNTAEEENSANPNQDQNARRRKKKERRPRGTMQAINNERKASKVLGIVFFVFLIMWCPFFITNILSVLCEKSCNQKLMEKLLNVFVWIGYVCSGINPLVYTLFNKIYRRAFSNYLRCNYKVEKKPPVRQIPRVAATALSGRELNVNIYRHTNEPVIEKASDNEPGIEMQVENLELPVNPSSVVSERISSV
D(4) dopamine receptor, sequence (P21917 whole entry): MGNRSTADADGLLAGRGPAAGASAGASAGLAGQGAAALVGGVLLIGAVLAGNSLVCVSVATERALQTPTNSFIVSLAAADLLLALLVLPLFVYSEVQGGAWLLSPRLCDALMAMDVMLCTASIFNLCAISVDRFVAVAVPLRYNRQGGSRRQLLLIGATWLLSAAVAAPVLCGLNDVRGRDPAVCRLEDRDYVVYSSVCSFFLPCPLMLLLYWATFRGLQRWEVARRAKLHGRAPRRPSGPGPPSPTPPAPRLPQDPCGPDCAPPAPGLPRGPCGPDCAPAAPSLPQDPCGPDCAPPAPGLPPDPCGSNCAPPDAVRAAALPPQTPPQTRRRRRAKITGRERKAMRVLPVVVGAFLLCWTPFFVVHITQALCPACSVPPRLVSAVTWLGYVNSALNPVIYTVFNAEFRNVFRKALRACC

For orientation: pKi means the negative decadic logarithm of the Ki, by convention in mol/L. A low value points to a large Ki. As a reminder, the logD is lipophilicity at a set pH, counting ionised and neutral species. A low value points to a more hydrophilic compound. The term pIC50 denotes the negative decadic logarithm of the IC50, by convention in mol/L. A higher pIC50 goes with a small IC50. Turning to `N#Cc1cc(F)cc(C#Cc2csc(CF)n2)c1`, the negative-log Ki (pKi) (at D(1B) dopamine receptor; in series [1]; on Histamine H1 receptor; in series [2]; in series [3]; in [4]) was less than 5.00 in each case. In addition, the pKi (in [5]; at Mu-type opioid receptor; at D(4) dopamine receptor; in [6]; in series [7]; in series [8]) was less than 5.00 throughout. Moreover, the pKi (at Histamine H2 receptor; in series [9]; in series [10]; on D(1A) dopamine receptor; in series [12]; in series [14]) was less than 5.00 in each case. For the same compound, the pKi in [15], in [16], in series [17], in [18], in [19] and in series [20] was less than 5.00 throughout. For the same compound, the pKi (on D(2) dopamine receptor; in series [21]; at Histamine H3 receptor; in series [22]; in series [23]; in series [24]) was less than 5.00 each time. The negative logarithm of the Ki (pKi) (in series [25]; in [26]; at Histamine H4 receptor; at D(3) dopamine receptor; in series [27]; in [28]) was less than 5.00 in each case. For the same compound, the pKi in series [29], in series [30], in series [31], in series [32], in series [33] and in series [34] was less than 5.00 throughout. In addition, the negative-log Ki (pKi) in series [35], in [36] and in [37] was less than 5.00 throughout. The same compound gave a logD in [11] of 2.18. In [13], this compound had a pIC50 of 10.44.

In series [13], `N#Cc1cncc(C#Cc2csc(CF)n2)c1` gave a negative logarithm of the IC50 (pIC50) of 9.64.

Consider `FCc1nc(C#Cc2cccc(F)c2)cs1`, for which, in series [13], the negative logarithm of the IC50 (pIC50) is 9.32.

Source of the values: ChEMBL document CHEMBL1145430, “Synthesis and simple 18F-labeling of 3-fluoro-5-(2-(2-(fluoromethyl)thiazol-4-yl)ethynyl)benzonitrile as a high affinity radioligand for imaging monkey brain metabotropic glutamate subtype-5 receptors with positron emission tomography” (J Med Chem, 2007).
